Data set [1] is described as follows: Distribution coefficient, log D of the compound at pH 7.4. The settings on record: octanol/water. The data set is classed as physicochemical.
Data set [2] in a line: Dissociation constant, pKa of the compound. The data set is classed as physicochemical.
Data set [3] is described as follows: Lipophilicity, log P of the compound. The settings on record: octanol/water. The data set is classed as physicochemical.
In data set [4] the target is Sigma non-opioid intracellular receptor 1 (Homo sapiens) (UniProt Q99720). Put plainly: Displacement of [3H](+)-pentazocine from human sigma 1 receptor expressed in MCF7 cells at 1 uM after 180 mins by scintillation counting. The data set is classed as cell-based. The procedure, abridged: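 Membranes from MCF-7 cells stably expressing cloned human σ1 receptor, 0.01–0.05 mg/mL protein, in 50 mM Tris pH 8.0. Incubated 180 min at 37 °C with shaking with 1 nM [3H]-(+)-pentazocine and 1 μM compound; BD1063 defined nonspecific binding. Filtered on PEI-treated GF/C, washed with ice-cold buffer, scintillation counted; triplicates, 3–4 experiments.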
Sigma non-opioid intracellular receptor 1 (Homo sapiens), sequence (Q99720 whole entry): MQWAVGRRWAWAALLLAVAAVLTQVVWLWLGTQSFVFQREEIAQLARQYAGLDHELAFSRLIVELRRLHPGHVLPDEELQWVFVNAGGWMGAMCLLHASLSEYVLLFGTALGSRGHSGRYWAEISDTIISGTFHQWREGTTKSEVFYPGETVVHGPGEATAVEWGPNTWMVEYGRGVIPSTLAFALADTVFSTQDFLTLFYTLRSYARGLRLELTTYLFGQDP

For data set [5], the target named is D(2) dopamine receptor (Rattus norvegicus) (UniProt P61169). Put plainly: Displacement of [3H]MSP from rat dopamine D2L receptor expressed in HEK293 cells at 1 uM after 90 mins by scintillation counting. The data set is classed as cell-based. The procedure, abridged:
(§1)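 HEK293 membranes stably expressing rat D2 or human 5-HT1A, 5-HT2A or 5-HT2C receptors, used fresh. Incubated 90 min at 25 °C in 50 mM Tris pH 7.4 with about […] radioligand and 1 μM compound (DMSO or DMF stock diluted ≥1:1000). Nonspecific binding defined by (+)-butaclamol for D2, NAN-190 for 5-HT1A and mianserin for 5-HT2A/2C. PEI-GF/C filtration, scintillation count; % displacement from triplicates, 3–4 repeats.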

Another data set has as its target T1, D(4) dopamine receptor (Rattus norvegicus, UniProt P30729).
T1 sequence (P30729 whole entry): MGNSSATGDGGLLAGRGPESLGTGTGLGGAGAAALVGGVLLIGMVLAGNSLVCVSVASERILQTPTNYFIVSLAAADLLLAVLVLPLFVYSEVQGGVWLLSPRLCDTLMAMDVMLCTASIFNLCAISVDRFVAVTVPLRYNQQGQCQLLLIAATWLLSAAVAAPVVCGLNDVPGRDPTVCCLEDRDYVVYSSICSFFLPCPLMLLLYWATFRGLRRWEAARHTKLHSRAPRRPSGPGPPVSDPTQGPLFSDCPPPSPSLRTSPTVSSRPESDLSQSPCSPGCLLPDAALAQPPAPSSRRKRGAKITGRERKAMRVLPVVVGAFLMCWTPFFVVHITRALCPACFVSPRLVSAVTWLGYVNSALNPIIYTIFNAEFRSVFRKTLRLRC
Put plainly: Displacement of [3H]MSP from rat dopamine D4 receptor expressed in HEK293 cells after 90 mins by scintillation counting. The data set is classed as cell-based. The procedure, abridged:
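Competition binding on fresh membranes from HEK293 cells stably expressing rat D4 receptor, with about […] [3H]methylspiperone for 90 min at 25 °C in 50 mM Tris pH 7.4; (+)-butaclamol defined nonspecific binding. Filtered and scintillation counted. IC50 converted to Ki by Cheng–Prusoff; triplicates, 3–4 experiments.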

Data set [6] has as its target T2, 5-hydroxytryptamine receptor 2C (Homo sapiens) (UniProt P28335).
T2 sequence (whole entry): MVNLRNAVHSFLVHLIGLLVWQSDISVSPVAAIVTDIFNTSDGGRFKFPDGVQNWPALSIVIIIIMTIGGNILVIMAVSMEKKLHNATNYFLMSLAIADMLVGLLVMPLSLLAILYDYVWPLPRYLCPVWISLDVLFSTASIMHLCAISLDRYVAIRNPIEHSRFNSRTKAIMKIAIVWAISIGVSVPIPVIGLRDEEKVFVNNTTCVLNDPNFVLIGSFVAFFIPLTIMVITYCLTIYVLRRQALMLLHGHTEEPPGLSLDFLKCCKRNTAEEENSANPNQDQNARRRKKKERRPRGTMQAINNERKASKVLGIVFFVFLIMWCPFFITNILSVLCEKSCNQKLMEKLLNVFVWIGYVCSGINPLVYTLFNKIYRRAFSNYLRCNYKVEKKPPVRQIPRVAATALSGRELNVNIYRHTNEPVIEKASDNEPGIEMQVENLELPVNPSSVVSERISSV
Description: Displacement of [3H]mesulergine from human 5HT2C receptor expressed in HEK293 cells at 1 uM after 90 mins by scintillation counting. The data set is classed as cell-based. The gist of the method:
as §1
A general note: In a radioligand displacement assay an active substance lowers the binding of a labelled ligand.

A short description of data set [7]: Drug level in CD1 mouse plasma at 10 mg/kg, ip after 15 mins. The data set is classed as ADME, organism-based. Further details: dose 10 mg/kg, route intraperitoneal. Particulars: read-out: Drug uptake.
Data set [8] has as its target T3, 5-hydroxytryptamine receptor 1A (Homo sapiens) (UniProt P08908).
T3 sequence (whole entry): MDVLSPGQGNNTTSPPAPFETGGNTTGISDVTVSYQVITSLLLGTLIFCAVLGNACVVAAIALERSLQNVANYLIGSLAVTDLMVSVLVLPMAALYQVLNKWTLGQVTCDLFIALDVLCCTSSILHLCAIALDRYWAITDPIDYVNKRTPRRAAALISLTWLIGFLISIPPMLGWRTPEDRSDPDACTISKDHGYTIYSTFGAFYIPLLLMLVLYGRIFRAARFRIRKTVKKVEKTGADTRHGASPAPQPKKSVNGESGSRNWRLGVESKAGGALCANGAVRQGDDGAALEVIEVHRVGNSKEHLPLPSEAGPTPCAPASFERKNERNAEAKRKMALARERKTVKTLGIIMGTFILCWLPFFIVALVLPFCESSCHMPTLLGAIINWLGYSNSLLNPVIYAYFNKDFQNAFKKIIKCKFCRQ
Description: Displacement of [3H]MPPF from human 5HT1A receptor expressed in HEK293 cells at 1 uM after 90 mins by scintillation counting. The data set is classed as cell-based. The procedure, abridged: as §1

Data set [9] concerns the target T4, D(4) dopamine receptor (Rattus norvegicus) (UniProt P30729).
T4 sequence (whole entry): T1 sequence (P30729 whole entry)
Put plainly: Agonist activity at rat dopamine D4 receptor expressed in HEK293 cells assessed as decrease in forskolin-stimulated levels of cAMP accumulation up to 10 uM. The data set is classed as functional, cell-based. In general terms: cAMP levels reflect the balance of adenylyl cyclase and phosphodiesterase activity.

In the next data set the test system is Plasma. Put plainly: Drug level in CD1 mouse plasma at 10 mg/kg, ip after 30 to 60 mins. The data set is classed as ADME, organism-based. Further details: dose 10 mg/kg, route intraperitoneal. The settings on record: in vivo. The gist of the method:
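Male CD1 mice, 25–30 g, given 10 mg/kg ip in ethanol/PEG 40/saline (10:40:50). Killed at 15–240 min. Plasma (0.2 mL) alkalinised and extracted into dichloromethane with a 1-(2-thiazolyl)piperazine internal standard, then run on gradient reversed-phase HPLC-UV at 264 nm; quantification limit about 100 ng/mL. Mean ± SD, n = 3.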

Data set [10] deals with 5-hydroxytryptamine receptor 2A (Homo sapiens) (UniProt P28223). Description: Displacement of [3H]MSP from human 5HT2A receptor expressed in HEK293 cells at 1 uM after 90 mins by scintillation counting. The data set is classed as cell-based. The procedure, abridged: as §1
5-hydroxytryptamine receptor 2A (Homo sapiens), sequence (P28223 whole entry): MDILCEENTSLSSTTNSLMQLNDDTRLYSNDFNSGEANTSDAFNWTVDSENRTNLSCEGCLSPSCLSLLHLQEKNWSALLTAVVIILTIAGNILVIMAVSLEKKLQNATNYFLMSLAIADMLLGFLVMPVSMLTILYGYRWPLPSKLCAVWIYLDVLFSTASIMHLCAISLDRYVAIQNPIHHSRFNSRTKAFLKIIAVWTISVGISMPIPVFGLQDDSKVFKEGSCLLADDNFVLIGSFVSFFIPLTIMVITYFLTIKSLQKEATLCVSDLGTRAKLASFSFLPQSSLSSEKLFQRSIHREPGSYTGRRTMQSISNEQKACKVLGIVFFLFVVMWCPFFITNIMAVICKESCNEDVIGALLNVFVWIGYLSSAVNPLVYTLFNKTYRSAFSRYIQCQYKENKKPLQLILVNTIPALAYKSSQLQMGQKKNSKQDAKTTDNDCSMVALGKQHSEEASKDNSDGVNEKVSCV
A short description of data set [11]: Drug level in CD1 mouse brain at 10 mg/kg, ip after 15 mins. The settings on record: read-out: Drug uptake. The data set is classed as ADME, organism-based. Further details: dose 10 mg/kg, route intraperitoneal.
The target of data set [12] is Cannabinoid receptor 1 (Rattus norvegicus) (UniProt P20272). Description: Displacement of [3H]CP55940 from CB1 receptor in rat brain at 1 uM after 180 mins by scintillation counting.
Cannabinoid receptor 1 (Rattus norvegicus), sequence (P20272 whole entry): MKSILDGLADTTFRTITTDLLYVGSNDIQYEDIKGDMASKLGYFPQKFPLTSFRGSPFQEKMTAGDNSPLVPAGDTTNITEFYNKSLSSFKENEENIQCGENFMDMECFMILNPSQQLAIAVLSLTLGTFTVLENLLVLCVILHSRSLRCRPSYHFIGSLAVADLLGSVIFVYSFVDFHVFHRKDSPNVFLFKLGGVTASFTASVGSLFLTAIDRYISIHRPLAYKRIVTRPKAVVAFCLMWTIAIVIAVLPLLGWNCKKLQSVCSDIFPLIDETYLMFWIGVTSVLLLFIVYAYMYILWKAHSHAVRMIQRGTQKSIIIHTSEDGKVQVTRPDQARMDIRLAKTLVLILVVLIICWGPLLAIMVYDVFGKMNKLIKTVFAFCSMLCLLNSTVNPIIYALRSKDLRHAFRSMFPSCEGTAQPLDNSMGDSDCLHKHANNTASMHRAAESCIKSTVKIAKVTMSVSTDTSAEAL
Data set [13] deals with D(3) dopamine receptor (Homo sapiens) (UniProt P35462). Put plainly: Displacement of [3H]MSP from human dopamine D3 receptor expressed in CHO-K1 cells at 1 uM after 90 mins by scintillation counting. The data set is classed as cell-based. The procedure, abridged: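 Frozen CHO-K1 membranes carrying human D3 receptor, incubated with about […] [3H]methylspiperone and 1 μM compound for 90 min at 25 °C in 50 mM Tris pH 7.4. Nonspecific binding defined with 5 μM 7-OH-DPAT. Filtered on PEI-treated GF/C and scintillation counted; triplicate points, experiment repeated 3–4 times.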
D(3) dopamine receptor (Homo sapiens), sequence (P35462 whole entry): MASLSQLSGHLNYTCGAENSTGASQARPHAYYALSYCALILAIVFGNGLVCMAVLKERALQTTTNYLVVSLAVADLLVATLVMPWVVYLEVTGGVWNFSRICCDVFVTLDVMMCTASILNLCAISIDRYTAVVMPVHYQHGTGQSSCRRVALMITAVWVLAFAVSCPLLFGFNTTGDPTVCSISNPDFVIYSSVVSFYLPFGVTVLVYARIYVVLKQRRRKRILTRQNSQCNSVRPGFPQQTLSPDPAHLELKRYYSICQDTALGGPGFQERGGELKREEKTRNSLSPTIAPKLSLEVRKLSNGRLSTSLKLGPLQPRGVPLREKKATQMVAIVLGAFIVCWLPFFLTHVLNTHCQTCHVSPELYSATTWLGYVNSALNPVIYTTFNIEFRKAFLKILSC

A short description of data set [14]: Drug level in CD1 mouse brain at 10 mg/kg, ip after 30 mins. The data set is classed as ADME, organism-based. Further details: dose 10 mg/kg, route intraperitoneal. The settings on record: read-out: Drug uptake.
Data set [15] in a line: Drug level in CD1 mouse plasma at 10 mg/kg, ip after 30 mins. Further details: dose 10 mg/kg, route intraperitoneal. The settings on record: read-out: Drug uptake. The data set is classed as ADME, organism-based.

Calls of active or inactive are those of the source. The calls are words filed in the database; no cut-off is given here.

D(2) dopamine receptor (Rattus norvegicus), sequence (P61169 whole entry): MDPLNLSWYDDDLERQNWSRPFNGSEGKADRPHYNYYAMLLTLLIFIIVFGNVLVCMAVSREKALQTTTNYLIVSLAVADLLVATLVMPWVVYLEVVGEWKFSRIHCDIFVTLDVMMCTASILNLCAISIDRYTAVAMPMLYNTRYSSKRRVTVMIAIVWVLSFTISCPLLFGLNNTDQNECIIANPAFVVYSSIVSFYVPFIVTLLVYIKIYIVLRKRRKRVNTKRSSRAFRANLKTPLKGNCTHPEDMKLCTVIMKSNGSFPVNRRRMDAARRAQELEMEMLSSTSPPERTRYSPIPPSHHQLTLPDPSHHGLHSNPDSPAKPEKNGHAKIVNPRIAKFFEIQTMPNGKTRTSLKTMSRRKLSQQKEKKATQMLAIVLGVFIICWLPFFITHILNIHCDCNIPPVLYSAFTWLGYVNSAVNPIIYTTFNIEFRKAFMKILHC

Usually logD stands for the decadic logarithm of the distribution of all forms, ionised or not, between an organic phase and buffer at a given pH. What is called pKa is the pH at which an ionisable group is half protonated. Read a low pKa as a stronger acid or weaker base. A word on the logP: it is the decadic logarithm of the partition coefficient of the neutral form, usually between octanol and water. Read a high logP as higher lipophilicity. The term Ki denotes a dissociation constant, usually derived from enzyme kinetics or from competition with a known ligand. High values mean a looser hold on the target, low ones a stronger hold on the target. In the case of `O=C(NCCN1CCN(c2noc3ccccc23)CC1)c1ccc(F)cc1`, the logD in data set [1] is recorded as 3.75. The compound further yielded a pKa in data set [2] of 6.43. The compound also gave a logP in data set [3] of 3.79. Besides, the Activity came to 21% in data set [4] and 89% in data set [5]. For the same compound, the Ki on D(4) dopamine receptor amounted to 0.34 nM.

Consider `N#Cc1cccnc1N1CCN(CCNC(=O)c2ccc(F)cc2)CC1`, for which the Activity worked out at 0% in [6]; 29% in data set [8]; 1% in data set [4]; 32% in data set [5]; 53% in data set [10]; 9.9% in data set [12]. In [13], this compound yielded an Activity of 7.2%. In data set [2], this compound returned a pKa of 6.4. For the same compound, the figures for the concentration at 0.25 h in [7] and in data set [11] were 130 ng/mL and 470 ng/g, respectively. For the same compound, the logP in data set [3] worked out at 2.37. Also, in data set [9], the outcome was Active. Also, the Drug uptake with Plasma was below 0.1 µg/mL. The compound further displayed a Ki on D(4) dopamine receptor of 0.93 nM.

`Cc1ccc(N2CCN(CCNC(=O)c3ccc(F)cc3)CC2)cc1` displayed a pKa in data set [2] of 6.31. In addition, the figures for the Activity in [4] and in [5] were 21% and 29%, respectively. For the same compound, on D(4) dopamine receptor, the affinity, expressed as Ki, was 2.64 nM.

On to `O=C(NCCN1CCN(c2ccc(Cl)cc2)CC1)c1ccc(F)cc1`, for which the pKa in data set [2] is 6.46. In data set [3], this compound showed a logP of 3.75. Besides, the values for the Activity in [4] and in [5] were 29% and 48%, respectively. Further, the Ki on D(4) dopamine receptor turned out to be 1.76 nM.

In data set [2], `O=C(NCCN1CCN(c2ccc(Cl)cn2)CC1)c1ccc(F)cc1` registered a pKa of 6.58. Moreover, the logP in [3] was 3.42. Further, the Activity in data set [4] was 33%; in data set [5], 43%. In addition, at D(4) dopamine receptor, the affinity, expressed as Ki, was 2.92 nM.

In the case of `COc1cccc(C(=O)NCCN2CCN(c3ccc(Cl)cc3)CC2)c1`, in data set [2], the pKa was 6.19. Further, the Activity in data set [4] amounted to 22%; in data set [5], 7.8%. In addition, the affinity on D(4) dopamine receptor corresponds to a Ki of 4.97 nM.

Regarding `N#Cc1ccc(N2CCN(CCNC(=O)c3ccc(F)cc3)CC2)cc1`, the pKa in [2] turned out to be 6.43. In addition, the logP in [3] is recorded as 3.07. In addition, the Activity in data set [4] is 4.6%; in [5], 0%. The compound also registered a Ki at D(4) dopamine receptor of 32.7 nM.

With `COc1cccc(C(=O)NCCN2CCN(c3ccc(C#N)cc3)CC2)c1`, the values for the Activity in data set [4] and in [5] were 27% and 0%, respectively. For the same compound, the affinity at D(4) dopamine receptor, expressed as Ki, was 63.9 nM.

With `COc1cccc(C(=O)NCCN2CCN(c3ncccc3C#N)CC2)c1`, the concentration at 0.5 h came to 140 ng/g in [14] and 370 ng/mL in data set [15]. Also, the Activity is 3.2% in data set [6]; 9.3% in data set [8]; 8.3% in [4]; 4.4% in data set [5]; 24% in [10]; 6.5% in [12]. This compound also gave an Activity in data set [13] of 5.1%. Moreover, in data set [2], the pKa was 6.71. The same compound registered a lipophilicity (logP) in data set [3] of 2.55. For the same compound, in data set [9], the outcome was Active. The compound further registered a Drug uptake in the data set on Plasma of 0.1 µg/mL. The same compound displayed a Ki at D(4) dopamine receptor of 1.52 nM.

Turning to `COc1cccc(C(=O)NCCN2CCN(c3ccc(C)cc3)CC2)c1`, the logD in data set [1] was 2.78. This compound also gave a pKa in data set [2] of 6.46. In data set [4], this compound yielded an Activity of 7.2%.

Compound `COc1cccc(C(=O)NCCN2CCN(c3ccc(Cl)cn3)CC2)c1` returned a pKa in [2] of 6.45. The compound also displayed a logP in data set [3] of 3.29. The compound further returned an Activity in data set [4] of 15%.

`COc1cccc(C(=O)NCCN2CCN(c3noc4ccccc34)CC2)c1` gave a pKa in data set [2] of 6.24. Also, the Activity in [4] worked out at 13%; in data set [5], 84%. For the same compound, the affinity at D(4) dopamine receptor corresponds to a Ki of 1.93 nM.
